Experimental data as given in ChEMBL document CHEMBL1153367, “Synthesis and evaluation of lysine derived sulfamides as histone deacetylase inhibitors” (Bioorg Med Chem Lett, 2009).

Legend:
Histone deacetylase 1 = Histone deacetylase 1 (Homo sapiens, UniProt Q13547); experiment: Inhibition of human recombinant FLAG-tagged HDAC1 expressed in baculovirus
In short: (§1)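 Enzyme preincubated with inhibitor 10 min at ambient temperature in 25 mM Hepes pH 8.0, 137 mM NaCl, 1 mM MgCl₂, 2.7 mM KCl. Coumarin-labeled acetyl-lysine substrate then added, incubated at 37 °C. Quenched with trypsin (1 mg/mL final) and TSA (1 μM final). Fluorescence read; IC50 from dose–response curves. Values are means of at least two experiments.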

[1] = target: T1, Protein deacetylase HDAC6 (Homo sapiens, UniProt Q9UBN7); experiment: Inhibition of human recombinant His-tagged HDAC6 expressed in baculovirus; in short: as §1
T1 sequence (Q9UBN7 whole entry): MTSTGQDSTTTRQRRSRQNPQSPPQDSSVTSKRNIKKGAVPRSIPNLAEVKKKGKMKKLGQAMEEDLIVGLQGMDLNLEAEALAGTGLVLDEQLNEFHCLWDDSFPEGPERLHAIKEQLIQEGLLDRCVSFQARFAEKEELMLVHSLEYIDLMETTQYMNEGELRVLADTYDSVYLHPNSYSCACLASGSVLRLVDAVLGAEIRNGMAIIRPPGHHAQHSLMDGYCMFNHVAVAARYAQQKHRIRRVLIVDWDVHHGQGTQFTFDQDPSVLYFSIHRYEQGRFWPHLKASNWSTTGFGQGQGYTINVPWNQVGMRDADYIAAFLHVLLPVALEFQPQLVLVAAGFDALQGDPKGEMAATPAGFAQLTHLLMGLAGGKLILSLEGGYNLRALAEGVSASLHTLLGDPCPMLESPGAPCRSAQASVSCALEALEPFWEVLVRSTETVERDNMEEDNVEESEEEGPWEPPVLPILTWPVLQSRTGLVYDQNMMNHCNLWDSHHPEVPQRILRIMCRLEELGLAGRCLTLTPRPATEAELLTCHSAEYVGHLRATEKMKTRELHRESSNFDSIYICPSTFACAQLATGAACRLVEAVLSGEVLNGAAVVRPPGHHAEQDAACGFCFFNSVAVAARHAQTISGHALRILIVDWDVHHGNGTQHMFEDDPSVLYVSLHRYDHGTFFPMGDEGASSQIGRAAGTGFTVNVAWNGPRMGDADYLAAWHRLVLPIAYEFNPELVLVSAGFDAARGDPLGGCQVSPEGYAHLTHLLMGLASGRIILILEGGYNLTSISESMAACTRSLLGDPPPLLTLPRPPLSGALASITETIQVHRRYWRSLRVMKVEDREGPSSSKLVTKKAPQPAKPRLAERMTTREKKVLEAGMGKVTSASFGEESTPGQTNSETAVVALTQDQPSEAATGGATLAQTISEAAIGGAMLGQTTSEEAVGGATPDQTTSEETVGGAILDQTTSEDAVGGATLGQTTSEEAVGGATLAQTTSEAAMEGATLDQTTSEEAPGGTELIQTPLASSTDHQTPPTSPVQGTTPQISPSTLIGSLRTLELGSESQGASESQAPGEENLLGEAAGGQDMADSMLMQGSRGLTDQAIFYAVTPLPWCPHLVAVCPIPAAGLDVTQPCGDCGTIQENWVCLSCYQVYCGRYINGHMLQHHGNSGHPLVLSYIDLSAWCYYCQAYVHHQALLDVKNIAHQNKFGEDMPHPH

Histone deacetylase [2] = experiment: Inhibition of HDAC in HEK293T cells by whole cell assay; type: cell-based, Homo sapiens; settings: hek-293t
In short: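 Cultured 293T cells exposed to inhibitors for 16 h, then given the membrane-permeable substrate Boc-Ac-Lys-AMC for 90 min at 37 °C. Quenched with trypsin (1 mg/mL final) and TSA, then lysed in 1% NP-40. Fluorescence read at Ex 360/Em 470 nm; IC50 reported. Values are means of at least two experiments.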

Homo sapiens = species: Homo sapiens; experiment: Selectivity for ratio of IC50 for human recombinant HDAC1 to IC50 for human recombinant HDAC6
In short: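 HDAC1 and HDAC6 were each preincubated with compound for 10 min at ambient temperature in 25 mM Hepes pH 8.0, 137 mM NaCl, 1 mM MgCl2, 2.7 mM KCl. A coumarin-labeled acetyl-lysine substrate was then added at 37 °C. Reactions were quenched with trypsin (1 mg/mL final) plus TSA, and fluorescence was read. IC50s came from dose-response curves, as means of at least two experiments. The ratio is HDAC1 IC50 over HDAC6 IC50.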

[3] = Clearance in iv dosed rat; type: ADME, organism-based; settings: in vivo
[4] = Volume of distribution at steady state in rat; type: ADME, organism-based; settings: in vivo, read-out: Vdss
[5] = Half life in rat; type: ADME, organism-based; settings: in vivo
[6] = Oral bioavailability in rat; type: ADME, organism-based; settings: in vivo
Plasma [7] = experiment: Metabolic stability in rat plasma; type: ADME, cell-free
Plasma [8] = experiment: Metabolic stability in human plasma; type: ADME, cell-free
[9] = Clearance in dog; type: ADME, organism-based, Canis lupus familiaris; settings: in vivo
[10] = Half life in dog; type: ADME, organism-based, Canis lupus familiaris; settings: in vivo
[11] = Bioavailability in dog; type: ADME, organism-based, Canis lupus familiaris; settings: in vivo
[12] = Metabolic stability in rat plasma assessed as compound remaining after 1 hr; type: ADME, cell-free; settings: read-out: Activity
In short: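 Compound kept in rat plasma at 37 °C for 1 h; percentage of intact compound remaining was measured.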

Histone deacetylase [13] = experiment: Inhibition of HDAC in T24 cells assessed as histone H3 acetylation; settings: Homo sapiens
Histone deacetylase [14] = experiment: Inhibition of HDAC in T24 cells assessed as alpha-tubulin acetylation; settings: Homo sapiens

Histone deacetylase 1, sequence (Q13547 whole entry): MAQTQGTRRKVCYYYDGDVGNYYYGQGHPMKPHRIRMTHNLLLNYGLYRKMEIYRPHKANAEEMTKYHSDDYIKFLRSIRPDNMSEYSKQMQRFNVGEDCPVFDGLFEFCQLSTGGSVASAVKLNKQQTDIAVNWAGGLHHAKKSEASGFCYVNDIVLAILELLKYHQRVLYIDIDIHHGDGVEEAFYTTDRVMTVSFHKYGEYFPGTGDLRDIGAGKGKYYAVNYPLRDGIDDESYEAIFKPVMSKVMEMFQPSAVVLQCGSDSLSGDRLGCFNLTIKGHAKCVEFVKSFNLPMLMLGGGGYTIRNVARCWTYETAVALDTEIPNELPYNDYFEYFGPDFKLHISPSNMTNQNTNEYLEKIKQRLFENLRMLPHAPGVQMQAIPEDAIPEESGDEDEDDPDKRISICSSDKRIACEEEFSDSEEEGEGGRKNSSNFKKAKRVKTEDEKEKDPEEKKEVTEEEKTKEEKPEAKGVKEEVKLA

| SMILES | IC50 (Histone deacetylase 1) | IC50 [1] | IC50 (Histone deacetylase [2]) | also measured |
| --- | --- | --- | --- | --- |
| NS(=O)(=O)NCCCC[C@H](NC(=O)OCc1ccccc1)C(=O)Nc1nc(-c2ccccc2)c(-c2ccccc2)s1 | 0.85 µM | 0.45 µM | 7.2 µM |  |
| NS(=O)(=O)NCCCC[C@H](NC(=O)OCc1ccc(Cl)cc1)C(=O)Nc1nc(-c2ccccc2)cs1 | 0.57 µM | 0.53 µM | 6.8 µM |  |
| CCOC(=O)c1csc(NC(=O)[C@H](CCCCNS(N)(=O)=O)NC(=O)OCc2ccccc2)n1 | > 10 µM | 0.58 µM | > 50 µM |  |
| NS(=O)(=O)NCCCC[C@H](NC(=O)Nc1ccccc1)C(=O)Nc1nc(-c2ccccc2)cs1 | 2.3 µM | 0.56 µM | > 50 µM |  |
| NS(=O)(=O)NCCCC[C@H](NC(=O)OCc1ccccc1)C(=O)Nc1nc(-c2ccc(Cl)cc2)cs1 | 0.15 µM | 0.25 µM | 4.9 µM |  |
| COc1ccc(-c2nc([C@H](CCCCNS(N)(=O)=O)NC(=O)OCc3ccccc3)cs2)cc1 | 0.5 µM | 0.48 µM |  |  |
| NS(=O)(=O)NCCCC[C@H](NC(=O)OCc1cccc(Cl)c1)C(=O)Nc1nc(-c2ccccc2)cs1 | 0.35 µM | 0.28 µM | 3.6 µM |  |
| NS(=O)(=O)NCCCC[C@H](NC(=O)OCc1ccccc1)c1nc(-c2ccccc2)cs1 | 4.9 µM | 1.2 µM | 12 µM |  |
| COc1ccc2[nH]c(C)c(CC(=O)N[C@@H](CCCCNS(N)(=O)=O)C(=O)Nc3nc(-c4ccccc4)cs3)c2c1 | 0.064 µM | 1.2 µM | 0.59 µM |  |
| COc1cccc(-c2csc(NC(=O)[C@H](CCCCNS(N)(=O)=O)NC(=O)OCc3ccccc3)n2)c1 | 0.46 µM | 0.42 µM | 3.2 µM |  |
| NS(=O)(=O)NCCCC[C@H](NC(=O)OCc1ccccc1)c1csc(-c2ccccc2)n1 | 0.79 µM | 0.4 µM | 5.8 µM | Ratio IC50 (Homo sapiens): 2 |
| NS(=O)(=O)NCCCC[C@H](NC(=O)OCc1ccccc1)c1nc2ccccc2[nH]1 | 2.9 µM | 0.1 µM | 9.5 µM |  |
| CN(C)CCOc1ccc(-c2nc([C@H](CCCCNS(N)(=O)=O)NC(=O)OCc3ccccc3)cs2)cc1 | 0.39 µM | 0.89 µM | 0.18 µM | clearance [3]: 38.3 mL/min/kg; Vd [4]: 0.78 L/kg; half-life [5]: 1.6 h; bioavailability [6]: 0.5% |
| CC(C)(C)c1csc(NC(=O)[C@H](CCCCNS(N)(=O)=O)NC(=O)OCc2ccccc2)n1 | 3.6 µM | 0.84 µM | 9.1 µM |  |
| NS(=O)(=O)NCCCC[C@H](NC(=O)OCc1ccccc1)c1nc2cc(-c3cccs3)ccc2[nH]1 | 0.2 µM | 0.48 µM | 0.62 µM | Stability (Plasma [7]): Stable; Stability (Plasma [8]): Stable; clearance [3]: 6.83 mL/min/kg; Vd [4]: 0.03 L/kg; half-life [5]: 1.2 h; bioavailability [6]: 0.5%; clearance [9]: 8.5 mL/min/kg; half-life [10]: 5.7 h; bioavailability [11]: 6% |
| NS(=O)(=O)NCCCC[C@H](NC(=O)OCc1ccccc1)c1n[nH]c(-c2ccccc2)n1 | 2.4 µM | 0.32 µM | 6.4 µM |  |

| SMILES | IC50 (Histone deacetylase 1) | IC50 [1] | IC50 (Histone deacetylase [2]) | also measured |
| --- | --- | --- | --- | --- |
| NS(=O)(=O)NCCCC[C@H](NC(=O)OCc1ccccc1)C(=O)Nc1nccs1 | > 10 µM | 4.1 µM | > 50 µM |  |
| NS(=O)(=O)NCCCC[C@H](NC(=O)OCc1ccccc1)c1nnc(-c2ccccc2)o1 | 3.2 µM | 1.8 µM | 9.9 µM |  |
| NS(=O)(=O)NCCCC[C@H](NC(=O)OCc1cccnc1)C(=O)Nc1nc(-c2ccccc2)cs1 | 1.5 µM | 0.6 µM | 18 µM |  |
| CC(C)c1ccc(-c2csc(NC(=O)[C@H](CCCCNS(N)(=O)=O)NC(=O)OCc3ccccc3)n2)cc1 | 0.52 µM | 1.4 µM | 3.2 µM |  |
| CCOC(=O)N[C@@H](CCCCNS(N)(=O)=O)C(=O)Nc1nc(-c2ccccc2)cs1 | 2.5 µM | 0.2 µM | 17 µM |  |
| NS(=O)(=O)NCCCC[C@H](NC(=O)Cc1ccccc1)C(=O)Nc1nc(-c2ccccc2)cs1 | 0.7 µM | 0.15 µM | 6.1 µM |  |
| NS(=O)(=O)NCCCC[C@H](NS(=O)(=O)Cc1ccccc1)C(=O)Nc1nc(-c2ccccc2)cs1 | 1.4 µM | 0.52 µM | 38 µM |  |
| NS(=O)(=O)NCCCC[C@H](NC(=O)OCc1ccccc1)c1c[nH]c(-c2ccccc2)n1 | 0.29 µM | 0.41 µM | 2.2 µM |  |
| COc1ccc(-c2csc(NC(=O)[C@H](CCCCNS(N)(=O)=O)NC(=O)OCc3ccccc3)n2)cc1 | 0.12 µM | 0.2 µM | 0.53 µM |  |
| NS(=O)(=O)NCCCC[C@H](NC(=O)OCc1ccccc1)C(=O)Nc1nc(-c2ccccc2)cs1 |  |  | 2.3 µM | remaining at 1 h [12]: 3%; clearance [3]: 41.7 mL/min/kg; Vd [4]: 0.02 L/kg; half-life [5]: 0.025 h; bioavailability [6]: 4.9%; EC50 (Histone deacetylase [13]): 0.7 µM; EC50 (Histone deacetylase [14]): 0.6 µM |
| NS(=O)(=O)NCCCC[C@H](NC(=O)OCc1ccccc1)c1nc(-c2ccc(F)cc2)no1 | > 10 µM | 1.7 µM | > 50 µM |  |
| N[C@@H](CCCCNS(N)(=O)=O)C(=O)Nc1nc(-c2ccccc2)cs1 | > 10 µM | 1.1 µM | > 50 µM |  |
| Cn1nc([C@H](CCCCNS(N)(=O)=O)NC(=O)OCc2ccccc2)nc1-c1ccccc1 | 4.3 µM | 2 µM | > 50 µM |  |
| NS(=O)(=O)NCCCC[C@H](NC(=O)NCc1ccc(F)cc1)C(=O)Nc1nc(-c2ccccc2)cs1 | 0.35 µM | 0.37 µM | 29 µM |  |
| NS(=O)(=O)NCCCC[C@H](NC(=O)OCc1ccccc1)C(=O)Nc1nc2ccccc2s1 | 4.5 µM | 0.19 µM | 19 µM |  |
